Experimental findings from ChEMBL document CHEMBL1124502, “Novel indolecarboxamidotetrazoles as potential antiallergy agents” (J Med Chem, 1989) are described below.

For experiment [1], the target named is T1, High affinity immunoglobulin epsilon receptor subunit alpha (Homo sapiens) (UniProt P12319).
T1 sequence (whole entry): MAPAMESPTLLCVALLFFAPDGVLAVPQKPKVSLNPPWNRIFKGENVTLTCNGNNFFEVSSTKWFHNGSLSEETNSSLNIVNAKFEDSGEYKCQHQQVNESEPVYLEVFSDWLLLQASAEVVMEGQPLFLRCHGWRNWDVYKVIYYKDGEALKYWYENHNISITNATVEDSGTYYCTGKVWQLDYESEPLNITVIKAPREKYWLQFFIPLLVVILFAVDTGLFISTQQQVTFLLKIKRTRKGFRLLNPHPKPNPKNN
As to the kind of experiment: (§1) Inhibition of anti-IgE antibody-stimulated histamine release in human basophills at 10 uM. Type of experiment: functional. Summed up: (§2)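 Human leukocytes isolated after red-cell sedimentation, washed, suspended in buffer; preincubated with compound then challenged with anti-IgE. Released histamine measured by automated fluorometric assay; percent inhibition versus undrugged anti-IgE-challenged controls.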

In experiment [2] the target is T1, High affinity immunoglobulin epsilon receptor subunit alpha (Homo sapiens). As to the kind of experiment: (§3) Inhibition of anti-IgE antibody-stimulated histamine release in human basophills at 33 uM. In kind it is functional. Summed up: as §2
For experiment [3], the species on record is Cavia porcellus. As to the kind of experiment: Inhibition of ovalbumin-stimulated histamine release in guinea pig lung. In kind it is functional, organism-based.
The species named for experiment [4] is Homo sapiens. The experiment is described as §3. Type of experiment: functional, organism-based. Summed up:
as §2

Experiment [5] is filed under the species Cavia porcellus. As to the kind of experiment: Inhibition of ovalbumin-stimulated histamine release in guinea pig lung, at 75 uM compound concentration; […]. In kind it is functional.
The species entered for experiment [6] is Homo sapiens. Kind of experiment: Inhibition of anti-IgE antibody stimulated histamine release in human lung, at 75 uM compound concentration; […]. Type of experiment: functional.
Experiment [7] is filed under the species Homo sapiens. As to the kind of experiment: Inhibition of anti-IgE antibody stimulated histamine release in human basophils. In kind it is functional. The method in brief: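 Human leukocytes obtained after red-cell sedimentation, washed and suspended in buffer, preincubated with drug, then challenged with anti-IgE. Histamine quantified by automated fluorometric assay; percent inhibition vs nondrug anti-IgE-challenged controls. IC50 from threefold concentrations 1–100 μM.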

The species named for experiment [8] is Homo sapiens. As to the kind of experiment: Inhibition of anti-IgE antibody stimulated histamine release in human lung. In kind it is functional, organism-based. The method in brief: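 Grossly normal human lung from lobectomy, dissected, chopped into 25–75-mg fragments, washed, held overnight in Tyrode's buffer at room temperature, rewashed. About 400 mg tissue at 37 °C in Tyrode's for 10 min, drug or vehicle added, 10 min later anti-IgE (final 3:1000), 30 min further incubation, supernatant sampled for histamine.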

The species entered for experiment [9] is Cavia porcellus. Kind of experiment: Inhibition of ovalbumin stimulated histamine release in guinea pig lung.
Experiment [10] is filed under the species Homo sapiens. As to the kind of experiment: Inhibition of anti-IgE antibody-stimulated histamine release in human basophills at 33 uM; c = sample fluorescence interferes with the histamine assay. In kind it is functional. The method in brief:
as §2

The species named for experiment [11] is Homo sapiens. The experiment is described as §1. In kind it is functional. Summed up: as §2

`CC(C)Oc1c(C(=O)Nc2nn[nH]n2)n(-c2ccccc2)c2cc(Cl)c(Cl)cc12`: the inhibition in experiment [1] came out at 40%; in [2] it was 84%.

Consider `COc1ccc2c(c1)c(S(C)(=O)=O)c(C(=O)Nc1nn[nH]n1)n2-c1ccccc1`, for which the inhibition in [2] is under 25%.

`Cc1ccc2c(c1)c(OC(C)C)c(C(=O)Nc1nn[nH]n1)n2-c1ccccc1` displayed an inhibition in experiment [2] of under 25%.

Turning to `CC(C)Oc1c(C(=O)Nc2nn[nH]n2)n(-c2ccccc2)c2ccc(Br)cc12`, the inhibition in [1] came out at 7%; in [2], 33%.

For `O=C(Nc1nn[nH]n1)c1c(OCc2ccccc2)c2ccccc2n1-c1ccccc1`, in [2], the inhibition was under 25%.

Take `COc1ccc2c(c1)c1oc(C(=O)Nc3nnn[nH]3)c(OC)c1n2-c1ccccc1.NC(N)=NCCC[C@H](N)C(=O)O`: the IC50 is 13.4 µM in the experiment filed under Cavia porcellus [3] and 8.5 µM in the experiment filed under Homo sapiens [4].

Consider `COc1ccc2[nH]c(C(=O)Nc3nn[nH]n3)c(OC(C)C)c2c1`, for which the values for the inhibition in experiment [1] and in experiment [2] were 17% and 62%, respectively.

Take `CCOc1c(C(=O)Nc2nn[nH]n2)[nH]c2ccc(OC)cc12`: the inhibition was 7% in experiment [1] and 46% in experiment [2].

As for `COc1ccc2c(c1)cc(C(=O)Nc1nn[nH]n1)n2-c1ccccc1`, the inhibition in experiment [2] was under 25%.

With `CCCc1c2oc(C(=O)O)cc(=O)c2cc2c(=O)cc(C(=O)O)n(CC)c12` [NEDOCROMIL], the Inhibition result in the experiment filed under Cavia porcellus [5] and in the experiment filed under Homo sapiens [6] was “<=25%” in each case. In addition, in [2], the inhibition is under 25%.

In experiment [2], `COc1ccc2c(c1)c(Oc1ccc([N+](=O)[O-])cc1)c(C(=O)Nc1nn[nH]n1)n2-c1ccccc1` had an inhibition of under 25%.

As for `COc1ccc2c(c1)c(OC(C)C)c(-c1nn[nH]n1)n2-c1ccccc1`, the inhibition in experiment [1] came out at 25%; in [2], 37%.

Regarding `COc1ccc(-n2c(C(=O)Nc3nn[nH]n3)c(OC(C)C)c3cc(OC)ccc32)cc1`, the results for the inhibition in [1] and in [2] were 16% and 49%, respectively.

`COc1ccc(-n2c(C(=O)Nc3nn[nH]n3)c(OC(C)C)c3ccccc32)cc1`: the inhibition in experiment [2] was under 25%.

Consider `COc1ccc2c(c1)c(OC(C)C)c(C(=O)Nc1nn[nH]n1)n2Cc1ccccc1`, for which the inhibition in experiment [1] worked out at 61%; in experiment [2], 69%.

`COc1ccc2c(c1)c(OC)c(C(=O)Nc1nn[nH]n1)n2-c1ccccc1`: the values for the inhibition in experiment [1] and in experiment [2] were 46% and 74%, respectively.

Regarding `O=C([O-])c1cc(=O)c2c(OCC(O)COc3cccc4oc(C(=O)[O-])cc(=O)c34)cccc2o1.[Na+].[Na+]` [CROMOLYN SODIUM], the Inhibition entry in the experiment listed under Cavia porcellus [5] and in the experiment listed under Homo sapiens [6] was “<=25%” in each case. This compound showed an inhibition in experiment [2] of under 25%.

Consider `COc1ccc2c(c1)c(Sc1ccccc1)c(C(=O)Nc1nn[nH]n1)n2-c1ccccc1`, for which the inhibition in [1] came to 30%; in experiment [2], 82%.

For `COc1ccc2c(OC(C)C)c(C(=O)Nc3nn[nH]n3)n(-c3ccccc3)c2c1`, the values for the inhibition in experiment [1] and in experiment [2] were 24% and 50%, respectively.

As to `CCOc1c(C(=O)Nc2nn[nH]n2)n(Cc2ccccc2)c2ccc(OC)cc12`, the inhibition in [1] is 26%; in [2], 55%.

`COc1ccc2c(c1)c(OCc1ccccc1)c(C(=O)Nc1nn[nH]n1)n2-c1ccccc1`: the results for the inhibition in experiment [1] and in experiment [2] were 43% and 84%, respectively.

In the case of `COc1ccc2c(c1)c(C(C)C)c(C(=O)Nc1nn[nH]n1)n2-c1ccccc1`, the inhibition in [2] is under 25%.

In the case of `COc1ccc2c(c1)c(OC(C)C)c(C(=O)Nc1nn[nH]n1)n2C`, the inhibition is 18% in experiment [1] and 45% in [2].

For `CC(C)Oc1c(C(=O)Nc2nn[nH]n2)n(-c2ccccc2)c2ccc(Cl)cc12`, the inhibition in [1] was 18%; in experiment [2], 72%.

Consider `COc1ccc2c(c1)c(OC(C)C)c(C(=O)Nc1nn[nH]n1)n2-c1ccccc1`, for which the values for the IC50 in the experiment listed under Homo sapiens [7], in the experiment listed under Homo sapiens [8] and in the experiment filed under Cavia porcellus [9] were 15 µM, 16.6 µM and 26.7 µM, respectively. Also, the inhibition is 46% in experiment [1] and 82% in [2].

Turning to `CC(C)Oc1c(C(=O)Nc2nn[nH]n2)n(-c2ccccc2)c2ccc(O)cc12`, in [2], the inhibition was under 25%.

In turn, `COc1cccc2c1c(OC(C)C)c(C(=O)Nc1nn[nH]n1)n2-c1ccccc1` had an inhibition in experiment [2] of under 25%.

For the compound `COc1ccc2c(c1)c(SC(C)C)c(C(=O)Nc1nn[nH]n1)n2-c1ccccc1`, the inhibition was found to be 13% in experiment [1] and 50% in experiment [2].

As for `COc1ccc2c(c1)c(SC)c(C(=O)Nc1nn[nH]n1)n2-c1ccccc1`, the values for the inhibition in experiment [1] and in experiment [2] were 20% and 66%, respectively.

For `CC(C)Oc1c(C(=O)Nc2nn[nH]n2)n(-c2ccccc2)c2ccccc12`, the inhibition in experiment [2] was under 25%.

On to `CCCCCCCCCOc1c(C(=O)Nc2nn[nH]n2)n(-c2ccccc2)c2ccc(OC)cc12`, for which the inhibition entry in the experiment listed under Homo sapiens [10] is “Sample fluorescence interferes with histamine assay”.

Regarding `CC(C)Oc1c(C(=O)Nc2nn[nH]n2)n(-c2ccccc2)c2ccc(OCc3ccccc3)cc12`, the inhibition was 65% in [1] and 66% in experiment [2].

`CCOc1c(C(=O)Nc2nn[nH]n2)n(-c2ccccc2)c2ccc(OC)cc12` showed an inhibition in experiment [2] of 73%. Further, the Inhibition in the experiment listed under Homo sapiens [11] is recorded as 55%.

In turn, `COc1ccc2c(c1)c(O)c(C(=O)Nc1nn[nH]n1)n2-c1ccccc1` registered an inhibition in [2] of under 25%.
